Experimental data published in ChEMBL document CHEMBL4715825, “Synthesis and biological evaluations of marine oxohexadecenoic acids: PPARα/γ dual agonism and anti-diabetic target gene effects” (Eur J Med Chem, 2018).
The source made the active and inactive calls. The calls are words filed in the database; no cut-off is given here.

What was measured:
[1] = molecular target: T1, Peroxisome proliferator-activated receptor alpha (Homo sapiens) (UniProt Q07869); test: Agonist activity at human PPARalpha in 8 day differentiated human SGBS cells assessed as increase in ADIPOQ gene expression at 25 uM incubated for 24 hrs by SYBR-green based qPCR analysis; assay type: cell-based
T1 sequence (whole entry): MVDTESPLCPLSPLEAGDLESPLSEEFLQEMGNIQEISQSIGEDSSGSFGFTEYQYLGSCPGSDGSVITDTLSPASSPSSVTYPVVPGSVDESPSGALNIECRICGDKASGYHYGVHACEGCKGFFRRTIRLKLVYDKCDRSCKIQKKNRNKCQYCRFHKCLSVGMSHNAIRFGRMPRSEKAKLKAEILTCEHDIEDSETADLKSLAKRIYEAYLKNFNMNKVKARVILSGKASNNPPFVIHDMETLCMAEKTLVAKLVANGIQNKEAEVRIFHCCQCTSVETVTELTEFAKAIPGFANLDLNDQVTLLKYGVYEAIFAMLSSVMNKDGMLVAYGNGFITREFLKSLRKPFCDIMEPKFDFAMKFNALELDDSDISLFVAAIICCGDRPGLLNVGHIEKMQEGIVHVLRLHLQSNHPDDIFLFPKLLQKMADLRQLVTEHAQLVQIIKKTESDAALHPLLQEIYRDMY
Outline: (§1)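 SGBS preadipocytes were seeded at passage P6-P8 and grown to confluence. They were differentiated for 4 days in Quickdiff (3FC plus dexamethasone, IBMX and rosiglitazone), then kept in 3FC with medium renewed every fourth day. On day 8, cells were stimulated for 24 h in 3FC with compound:BSA or rosiglitazone. SYBR-green qPCR used gene-specific primers. Data are mean ± SEM of three biological replicates in duplicate.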

SGBS [2] = test: Induction of adipogenesis in 8 day differentiated human SGBS cells assessed as increase in CEBPB mRNA expression at 25 uM measured upto 12 days by qRT-PCR analysis; assay type: functional, cell-based; details: time day <=12
Outline: (§2)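 SGBS cells were grown to confluence (day 0). Quickdiff medium was supplemented with compound or rosiglitazone for 4 days, followed by 3FC medium. DMSO or DMSO:BSA served as control. RNA was harvested on days 0, 4, 8 and 12, and expression was measured by SYBR-green qPCR. Data are mean ± SEM of at least three biological replicates in duplicate.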

SGBS [3] = test: Effect on diabetic complication pathway in 8 day differentiated human SGBS cells assessed as downregulation of extracellular matrix-recptor interaction genes at 25 uM incubated for 8 days by Illumina sequencing method; assay type: functional, cell-based
Outline: (§3)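 SGBS cells were differentiated 4 days in Quickdiff supplemented with compound:BSA or rosiglitazone, then 4 days in 3FC. Total RNA was extracted, and strand-specific TruSeq libraries were sequenced on NextSeq 500 (2×75 bp paired-end). Reads were aligned to hg19 with Tophat/Bowtie and counted as RPKM by Cufflinks. Values are log2 fold over day 0 cells, grouped into KEGG gene sets (n = 2-4).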

[4] = molecular target: T2, Peroxisome proliferator-activated receptor gamma (Homo sapiens) (UniProt P37231); test: Agonist activity at human PPARgamma in 8 day differentiated human SGBS cells assessed as decrease in TNF gene expression at 25 uM incubated for 24 hrs by SYBR-green based qPCR analysis; assay type: cell-based; details: filed as agonist
T2 sequence (whole entry): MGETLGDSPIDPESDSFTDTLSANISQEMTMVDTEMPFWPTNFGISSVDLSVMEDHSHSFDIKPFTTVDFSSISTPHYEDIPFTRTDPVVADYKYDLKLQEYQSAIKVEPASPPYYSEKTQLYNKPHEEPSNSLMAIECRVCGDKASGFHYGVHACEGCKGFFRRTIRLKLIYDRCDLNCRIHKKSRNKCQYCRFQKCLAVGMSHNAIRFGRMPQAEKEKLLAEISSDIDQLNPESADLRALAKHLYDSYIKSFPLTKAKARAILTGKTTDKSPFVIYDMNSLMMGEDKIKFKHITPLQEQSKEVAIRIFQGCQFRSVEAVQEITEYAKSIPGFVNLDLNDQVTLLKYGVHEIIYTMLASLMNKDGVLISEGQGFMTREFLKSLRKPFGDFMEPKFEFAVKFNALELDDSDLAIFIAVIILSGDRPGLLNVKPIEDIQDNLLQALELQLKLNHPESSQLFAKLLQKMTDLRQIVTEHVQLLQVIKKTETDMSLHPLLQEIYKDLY

SGBS [5] = test: Induction of adipogenesis in 8 day differentiated human SGBS cells assessed as increase in CD36 mRNA expression at 25 uM measured upto 12 days by qRT-PCR analysis; assay type: functional, cell-based; details: time day <=12; outline: as §2
SGBS [6] = test: Induction of adipogenesis in 8 day differentiated human SGBS cells assessed as increase in CEBPA mRNA expression at 25 uM measured upto 12 days by qRT-PCR analysis; assay type: functional, cell-based; details: time day <=12; outline: as §2
[7] = molecular target: T2, Peroxisome proliferator-activated receptor gamma (Homo sapiens); test: Agonist activity at human PPARgamma in 8 day differentiated human SGBS cells assessed as increase in IRS1 gene expression at 25 uM incubated for 24 hrs by SYBR-green based qPCR analysis; assay type: cell-based; details: filed as agonist
[8] = molecular target: T1, Peroxisome proliferator-activated receptor alpha (Homo sapiens); test: Agonist activity at human PPARalpha in 8 day differentiated human SGBS cells assessed as increase in […] gene expression at 25 uM incubated for 24 hrs by SYBR-green based qPCR analysis; assay type: cell-based; details: filed as agonist; outline: as §1
SGBS [9] = test: Effect on diabetic complication pathway in 8 day differentiated human SGBS cells assessed as downregulation of AGE-RAGE signalling genes at 25 uM incubated for 8 days by Illumina sequencing method; assay type: functional, cell-based; outline: as §3
SGBS [10] = test: Effect on diabetic complication pathway in 8 day differentiated human SGBS cells assessed as downregulation of TNF signalling genes at 25 uM incubated for 8 days by Illumina sequencing method; assay type: functional, cell-based; outline: as §3
[11] = Cytotoxicity against African green monkey COS-1 cells assessed as cell viability at EC50 concentration for PPAR activation assay by XTT assay; assay type: cell-based; details: chlorocebus aethiops, read-out: Activity
Outline: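 Run on COS-1 cells treated in parallel with the Gal4-LBD PPAR reporter assays. Metabolic NAD(P)H flux was measured by kit XTT assay per the maker's protocol. Absorbance was read at 450/690 nm.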

Activity [1]	Activity [4]	Activity [7]	Activity [8]	Compound	Activity (SGBS [2])	Activity (SGBS [3])	Activity (SGBS [5])	Activity (SGBS [6])	Activity (SGBS [9])	Activity (SGBS [10])	viability [11] [%]
inactive	Active	Active	Active	CCCCC/C=C/C(=O)CCCCCCCC(=O)O	Active	Active	Active	Active	Active	Active	> 90
inactive	Active	Active	Active	CCCCCCCC(=O)/C=C/CCCCCC(=O)O	Active	Active	Active	Active	Active	Active	> 90
